Measurements as given in ChEMBL document CHEMBL3112391, “Ethoxysanguinarine Induces Inhibitory Effects and Downregulates CIP2A in Lung Cancer Cells” (ACS Med Chem Lett, 2014).
Active and inactive are the calls of the source.

What was measured:
A549 [1] = test: Downregulation of CIP2A protein expression in human A549 cells after 24 hrs by Western blot analysis; assay type: functional, cell-based
Method in brief: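 A549 cells were incubated with ESG at a series of concentrations, including 3.5 and 10 μM, for 24 h. Cell lysates were immunoblotted for CIP2A.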

A549 [2] = test: Cytotoxicity against human A549 cells assessed as growth inhibition after 48 hrs by MTT assay; assay type: functional, cell-based; conditions: A549, 48 h
Method in brief: (§1)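 Lung cancer cell lines (adenocarcinoma, squamous and large cell lines) exposed to 0.5−10 μM for 48 h; viability read by MTT; IC50 taken from the dose–response.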

NCI-H1975 [3] = test: Downregulation of CIP2A protein expression in human NCI-H1975 cells after 24 hrs by Western blot analysis; assay type: functional, cell-based
Method in brief: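 H1975 cells were incubated with ESG at a series of concentrations, including 1 and 2 μM, for 24 h. Cell lysates were Western blotted with anti-CIP2A antibody.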

A549 [4] = test: Downregulation of CIP2A mRNA expression in human A549 cells after 24 hrs by RT-PCR analysis; assay type: functional, cell-based
Method in brief: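 Cells exposed to ESG for 24 h. CIP2A transcript level was measured by real-time quantitative RT-PCR.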

NCI-H1975 [5] = test: Cytotoxicity against human NCI-H1975 cells assessed as growth inhibition after 48 hrs by MTT assay; assay type: functional, cell-based; conditions: NCI-H1975, 48 h; method in brief: as §1
NCI-H1975 [6] = test: Cytotoxicity against human NCI-H1975 cells assessed as growth inhibition at 1.5 uM after 24 hrs by MTT assay in presence of pan-caspase inhibitor z-VAD.fmk; assay type: functional, cell-based
Method in brief: (§2)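 Cells pretreated 1 h with z-VAD-fmk (20 μM), then exposed for 24 h (H1975 at 1.5 μM, A549 at 5 μM); viability by MTT.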

[7] = molecular target: Protein CIP2A (Homo sapiens) (UniProt Q8TCG1); test: Inhibition of CIP2A in human A549 cells assessed as potentiation of cisplatin-induced cell growth inhibition at 3.5 uM after 24 hrs by MTT assay; assay type: cell-based
Method in brief: (§3)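 Cells treated 24 h with test agent, cisplatin or both (H1975: 1 μM with 10 μM cisplatin; A549: 3.5 μM with 20 μM cisplatin); viability by MTT.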

NCI-H1975 [8] = test: Induction of apoptosis in human NCI-H1975 cells assessed as PARP cleavage at 1.5 uM after 24 hrs by Western blot analysis in presence of pan-caspase inhibitor z-VAD.fmk; assay type: functional, cell-based
Method in brief: (§4)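 Cells pretreated 1 h with z-VAD-fmk (20 μM), then exposed for 24 h (H1975 at 1.5 μM, A549 at 5 μM); lysates immunoblotted for PARP and its cleavage fragment.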

[9] = molecular target: Protein CIP2A (Homo sapiens) (UniProt Q8TCG1); test: Inhibition of CIP2A in human NCI-H1975 cells assessed as potentiation of cisplatin-induced cell growth inhibition at 1 uM after 24 hrs by MTT assay; assay type: cell-based; method in brief: as §3
[10] = molecular target: Protein CIP2A (Homo sapiens) (UniProt Q8TCG1); test: Induction of CIP2A proteolysis in human A549 cells at 5 uM after 4 hrs in presence of protein synthesis inhibitor cycloheximide; assay type: cell-based
Method in brief: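 A549 cells given 100 μg/mL cycloheximide with or without 5 μM test agent over a time course; whole-cell lysates probed for CIP2A.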

NCI-H1975 [11] = test: Induction of apoptosis in human NCI-H1975 cells assessed as decrease in pro-caspase-8 protein expression at 1 to 2.5 uM after 24 hrs by Western blot analysis; assay type: functional, cell-based
Method in brief: (§5)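 H1975 or A549 cells treated 24 h at various concentrations; lysates immunoblotted for apoptosis markers (PARP, caspases).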

NCI-H460 = test: Cytotoxicity against human NCI-H460 cells assessed as growth inhibition after 48 hrs by MTT assay; assay type: functional, cell-based; conditions: NCI-H460, 48 h; method in brief: as §1
NCI-H1975 [12] = test: Induction of apoptosis in human NCI-H1975 cells at 0.5 to 2.5 uM after 24 hrs by annexin V/propidium iodide staining-based flow cytometric analysis; assay type: functional, cell-based
Method in brief: (§6)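 H1975 or A549 cells treated 24 h at various concentrations; apoptosis scored by annexin V/propidium iodide staining and flow cytometry.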

A549 [13] = test: Downregulation of CIP2A protein expression in human A549 cells at 3.5 to 10 uM after 24 hrs by Western blot analysis; assay type: functional, cell-based
Method in brief: (§7)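 H1975 or A549 cells incubated 24 h across a concentration series; whole-cell lysates immunoblotted for CIP2A, c-Myc, pAKT and total AKT.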

NCI-H1975 [14] = test: Induction of apoptosis in human NCI-H1975 cells assessed as PARP cleavage at 1 to 2.5 uM after 24 hrs by Western blot analysis; assay type: functional, cell-based; method in brief: as §5
[15] = Cytotoxicity against human L78 cells assessed as growth inhibition after 48 hrs by MTT assay; assay type: functional, cell-based; conditions: L78, 48 h; method in brief: as §1
A549 [16] = test: Cytotoxicity against human A549 cells assessed as growth inhibition at 5 uM after 24 hrs by MTT assay in presence of PP2A inhibitor okadaic acid; assay type: functional, cell-based
Method in brief: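 A549 cells pretreated 2 h with okadaic acid (25 nM), then 5 μM test agent for 24 h; viability by MTT.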

[17] = molecular target: Protein CIP2A (Homo sapiens) (UniProt Q8TCG1); test: Inhibition of CIP2A in human A549 cells assessed as downregulation of p-AKT protein expression at 1 to 10 uM after 24 hrs by Western blot analysis; assay type: cell-based; method in brief: as §7
A549 [18] = test: Downregulation of CIP2A protein expression in human A549 cells at 5 uM by Western blot analysis; assay type: functional, cell-based; conditions: TDE = time-dependent effect
Method in brief: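 A549 cells treated with 5 μM over a time course; lysates immunoblotted for CIP2A.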

A549 [19] = test: Cytotoxicity against human A549 cells assessed as growth inhibition at 5 uM after 24 hrs by MTT assay in presence of pan-caspase inhibitor z-VAD.fmk; assay type: functional, cell-based; method in brief: as §2
NCI-H1975 [20] = test: Downregulation of CIP2A protein expression in human NCI-H1975 cells at 1 to 2 uM after 24 hrs by Western blot analysis; assay type: functional, cell-based; method in brief: as §7
[21] = molecular target: Protein CIP2A (Homo sapiens) (UniProt Q8TCG1); test: Induction of FLAG-tagged CIP2A (unknown origin) proteolysis transfected in human A549 cells after 4 to 12 hrs; assay type: cell-based
Method in brief: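 A549 cells transfected 24 h with Flag-CIP2A, then treated over a time course; whole-cell lysates probed with anti-Flag.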

[22] = molecular target: Protein CIP2A (Homo sapiens) (UniProt Q8TCG1); test: Inhibition of CIP2A in human A549 cells assessed as induction of PP2A activity at 5 uM after 4 to 8 hrs by Western blot analysis; assay type: cell-based
Method in brief: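 A549 cells exposed to 5 μM over a time course, lysed, and PP2A activity measured in the lysates.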

[23] = Cytotoxicity against human GLC82 cells assessed as growth inhibition after 48 hrs by MTT assay; assay type: functional, cell-based; conditions: GLC82, 48 h; method in brief: as §1
NCI-H1975 [24] = test: Induction of apoptosis in human NCI-H1975 cells assessed as decrease in pro-caspase-9 protein expression at 1 to 2.5 uM after 24 hrs by Western blot analysis; assay type: functional, cell-based; method in brief: as §5
A549 [25] = test: Induction of apoptosis in human A549 cells assessed as decrease in pro-caspase-9 protein expression at 1 to 10 uM after 24 hrs by Western blot analysis; assay type: functional, cell-based; method in brief: as §5
[26] = molecular target: Protein CIP2A (Homo sapiens) (UniProt Q8TCG1); test: Inhibition of CIP2A in human A549 cells assessed as potentiation of cisplatin-induced PARP cleavage at 3.5 uM after 24 hrs by Western blot analysis; assay type: cell-based
Method in brief: (§8)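 Cells cultured 24 h with test agent and/or cisplatin; lysates immunoblotted for PARP cleavage.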

[27] = Cytotoxicity against human SPC-A1 cells assessed as growth inhibition after 48 hrs by MTT assay; assay type: functional, cell-based; conditions: SPCA1, 48 h; method in brief: as §1
[28] = molecular target: Protein CIP2A (Homo sapiens) (UniProt Q8TCG1); test: Inhibition of CIP2A in human NCI-H1975 cells assessed as downregulation of c-Myc protein expression at 1 to 2.5 uM after 24 hrs by Western blot analysis; assay type: cell-based; method in brief: as §7
A549 [29] = test: Induction of apoptosis in human A549 cells assessed as PARP cleavage at 5 uM after 24 hrs by Western blot analysis in presence of pan-caspase inhibitor z-VAD.fmk; assay type: functional, cell-based; method in brief: as §4
[30] = Cytotoxicity against human 95-D cells assessed as growth inhibition after 48 hrs by MTT assay; assay type: functional, cell-based; method in brief: as §1
A549 [31] = test: Induction of apoptosis in human A549 cells assessed as decrease in pro-caspase-8 protein expression at 1 to 10 uM after 24 hrs by Western blot analysis; assay type: functional, cell-based; method in brief: as §5
[32] = molecular target: Protein CIP2A (Homo sapiens) (UniProt Q8TCG1); test: Inhibition of CIP2A in human NCI-H1975 cells assessed as potentiation of cisplatin-induced PARP cleavage at 1 uM after 24 hrs by Western blot analysis; assay type: cell-based; method in brief: as §8
[33] = molecular target: Protein CIP2A (Homo sapiens) (UniProt Q8TCG1); test: Inhibition of CIP2A in human NCI-H1975 cells assessed as downregulation of p-AKT protein expression at 1 to 2.5 uM after 24 hrs by Western blot analysis; assay type: cell-based; method in brief: as §7
A549 [34] = test: Downregulation of CIP2A mRNA expression in human A549 cells at 1 to 10 uM after 24 hrs by RT-PCR analysis; assay type: functional, cell-based
Method in brief: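 CIP2A transcript measured by real-time quantitative RT-PCR after 24 h treatment.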

[35] = molecular target: Protein CIP2A (Homo sapiens) (UniProt Q8TCG1); test: Inhibition of CIP2A in human A549 cells assessed as downregulation of c-Myc protein expression at 1 to 10 uM after 24 hrs by Western blot analysis; assay type: cell-based; method in brief: as §7
A549 [36] = test: Induction of apoptosis in human A549 cells assessed as PARP cleavage at 1 to 10 uM after 24 hrs by Western blot analysis; assay type: functional, cell-based; method in brief: as §5
A549 [37] = test: Induction of apoptosis in human A549 cells at 2.5 to 10 uM after 24 hrs by annexin V/propidium iodide staining-based flow cytometric analysis; assay type: functional, cell-based; method in brief: as §6

C=C1C(=O)[C@]23[C@H](O)[C@H]1CC[C@H]2[C@@]12CO[C@@]3(O)C[C@@H]1C(C)(C)CC[C@@H]2OC(C)=O [RABDOCOETSIN B]
10300 nM: IC50 (NCI-H1975 [5])
active: Activity (A549 [1]) | Activity (NCI-H1975 [3]) | Activity (A549 [4])
14200 nM: IC50 (A549 [2])

CCOC1c2c(ccc3c2OCO3)-c2ccc3cc4c(cc3c2N1C)OCO4 (stereo not given)
active: inhibition [7] | inhibition [9] | Activity [10] | Activity (NCI-H1975 [11]) | Activity (NCI-H1975 [12]) | Activity (A549 [13]) | Activity (NCI-H1975 [14]) | inhibition [17] | Activity (A549 [18]) tde | Activity (NCI-H1975 [20]) | Activity [21] | inhibition [22] | Activity (NCI-H1975 [24]) | Activity (A549 [25]) | inhibition [26] | inhibition [28] | Activity (A549 [31]) | inhibition [32] | inhibition [33] | Activity (A549 [34]) | inhibition [35] | Activity (A549 [36]) | Activity (A549 [37])
2740 nM: IC50 (A549 [2])
inactive: growth inhibition (GI) (NCI-H1975 [6]) | Activity (NCI-H1975 [8]) | growth inhibition (GI) (A549 [16]) | growth inhibition (GI) (A549 [19]) | Activity (A549 [29])
1300 nM: IC50 [23]
1560 nM: IC50 (NCI-H460)
1000 nM: IC50 [15]
1100 nM: IC50 [27]
1290 nM: IC50 (NCI-H1975 [5])
2000 nM: IC50 [30]
